# Measurements collected from several papers.
# Protocols differ between the studies behind these lines.
# Target: Tyrosine-protein kinase receptor Tie-1 (TIE1, Homo sapiens, UniProt P35590)
Compound,observed,technique,concentration,remaining binding [%]
CS(=O)(=O)NCC[C@H](NC(=O)c1cncc2c1cnn2-c1ccc(F)cc1)c1ccnc(S(C)(=O)=O)c1,cell-free assay,competition with immobilised ligand,1 µM,100
F[C@@H]1CCN(c2nccc(-c3cnn4ncccc34)n2)C1,binding,,1 µM,100
O=S(=O)(NC1CCC(c2cc(F)ccc2F)(S(=O)(=O)c2ccc(Cl)cc2)CC1)C(F)(F)F (stereo not shown),cell-free assay,competition with immobilised ligand,1 µM,100
Cc1cnn2ncc(-c3ccnc(N(C)C)n3)c2c1,binding,,1 µM,98
C[C@@H](c1ccc(-n2cnc3c(N)ncnc32)cc1)N1CCc2nn(C)c(Cc3ccccc3)c2C1=O,binding,competition with immobilised ligand,0.1 µM,84
N[C@@H]1CCN(c2nccc(-c3cnn4ncccc34)n2)C1,binding,,1 µM,100
CCCCN(CCCC)C(=O)CN1C[C@@H](c2cc(OC)c3c(c2)OCO3)[C@H](C(=O)O)[C@H]1CC(C)(C)CCC,cell-free assay,competition with immobilised ligand,1 µM,94.7
Cc1cnc(Nc2ccc(C(=O)N3CCC(N4CCCC4)CC3)cc2)nc1-c1cc2ccccc2s1,binding,competition with immobilised ligand,1 µM,10
CN(C)c1nccc(-c2cnn3ncccc23)n1,binding,,1 µM,100
O=C(NCCCN1CCOCC1)c1ccc(Nc2ncc(Cl)c(-c3ccc(Cl)s3)n2)cc1,binding,competition with immobilised ligand,1 µM,44
FC(F)(F)Oc1cccc(-c2cnc3ccc(-c4ccncc4)nn23)c1,cell-free assay,competition with immobilised ligand,5 µM,84
CNC(=O)[C@@H]1CC[C@@H](n2c(-c3ccc4cnccc4c3)nc3ccc(C(=O)NCc4cccc(C(N)=O)c4)cc32)C1,binding,competition with immobilised ligand,1 µM,85
Nc1ncc2c(n1)-c1c([nH]c3ccc(C#CC4CC4)cc13)CCCC2,binding,competition with immobilised ligand,1 µM,96
CNC(=O)c1ccc(Nc2ncc(C(F)(F)F)c(NCc3nccnc3N(C)S(C)(=O)=O)n2)cc1,cell-free assay,competition with immobilised ligand,0.1 µM,47
C[C@H]1CCN(c2nccc(-c3cnn4ncccc34)n2)C1,binding,,1 µM,75
C[C@@H](c1cccc(C#N)c1)n1cc(Cl)cc(C(N)=O)c1=N,cell-free assay,competition with immobilised ligand,1 µM,87
CC1CCCN1c1nccc(-c2cnn3ncccc23)n1 (stereo not shown),binding,,1 µM,100
O=C(c1ccc(Nc2ncc(Cl)c(-c3cc4ccccc4s3)n2)cc1)N1CCC(N2CCCC2)CC1,binding,competition with immobilised ligand,1 µM,4.8
O=C(O)[C@@H]1[C@@H](Cn2nnc3ccccc3c2=O)CC[C@H]1C(=O)c1ccc(OCCC2CCOCC2)cc1,cell-free assay,competition with immobilised ligand,1 µM,100
C=CC(=O)N1CCC(C(=O)NCC(=O)N2CCN(c3nc(-c4cnc(N)nc4C(F)F)nc(N4CCOCC4)n3)CC2)CC1,binding,competition with immobilised ligand,1 µM,100
CN(c1nccc(-c2cnn3ncccc23)n1)C1CC1,binding,,1 µM,100
O=C(Nc1c[nH]nc1C(=O)NC1CCNCC1)c1cc(F)cc(F)c1,binding,competition with immobilised ligand,1 µM,100
